A word on the inhibition: it is the drop in the measured response relative to a control, in per cent.

The target in assay [1] is T1, Estrogen receptor (Mus musculus) (UniProt O08537+P19785). In words: Uterotrophic effect in BD2F mice bearing transplantable hormone dependent MXT at 8 mg dose. In kind it is functional, tissue-based. The conditions noted are these: Uterus. An outline of the steps:
(§1)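 MXT-bearing female BD2F1 mice (10 per group) dosed sc in olive oil three times weekly for 6 weeks from the day after tumor transplantation. Uteri excised at sacrifice and dry weight determined; values given as mean ± SD.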

In assay [2] the target is T1, Estrogen receptor (Mus musculus). Nature of the assay: (§2) Uterotrophic effect in mice at 0 ug dose. Type of assay: functional, tissue-based. Also noted: unit not given here. Particulars: Uterus. A digest of the protocol:
(§3)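 Immature female NMRI mice, 20 days old, 10 per group, given daily sc injections of 0.1 mL olive oil solution for 3 days. Uteri removed 24 h after the last dose, fixed in Bouin's solution, washed, dried and weighed. Antiestrogenic testing measured inhibition of estrone-stimulated uterine growth.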

Assay [3] has the same target. In words: Uterotrophic effect in BD2F mice bearing transplantable hormone dependent MXT at 1.33 mg dose. In kind it is functional, tissue-based. The conditions noted are these: Uterus. An outline of the steps: as §1
Assay [4] shares this target. Nature of the assay: (§4) Uterotrophic effect in mice at 1 ug dose. The conditions noted are these: Uterus. In kind it is functional, tissue-based. Set-up: unit not given here. An outline of the steps:
as §3

The target is the same in assay [5]. Nature of the assay: (§5) Uterotrophic effect in mice at 10 ug dose. In kind it is functional, tissue-based. Also noted: unit not given here. The conditions noted are these: Uterus. An outline of the steps:
as §3

Assay [6] shares this target. In words: (§6) Uterotrophic effect in mice at 0.1 ug dose. Type of assay: functional, tissue-based. Set-up: unit not given here. Particulars: Uterus. A digest of the protocol: as §3
Assay [7] has the same target. Nature of the assay: Uterotrophic effect in BD2F mice bearing transplantable hormone dependent MXT at 4 mg dose. Particulars: Uterus. In kind it is functional, tissue-based. A digest of the protocol: as §1
Assay [8] is filed under the species Mus musculus. In words: Relative average tumor wet weight in treated compared to untreated mice at 1.33 mg dose. Type of assay: functional. An outline of the steps: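 MXT mammary tumor pieces of 1-2 mm³ from syngeneic donors were implanted sc by trocar into female BD2F₁ mice aged 8-10 weeks (20.0 ± 1.7 g), groups of 10. From the next day, compound in olive oil was given sc three times weekly for 6 weeks. Tumor wet weight was measured at the end and expressed as % T/C.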

For assay [9], the species on record is Mus musculus. In words: Relative average tumor wet weight in treated compared to untreated mice at 4 mg dose. Type of assay: functional. A digest of the protocol:
(§7)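 Syngeneic female BD2F1 mice (8–10 weeks) received sc trocar implants of 1–2-mm³ MXT tumor pieces, 10 per group. Treatment began the next day: sc doses in olive oil (solution or suspension), three times weekly for 6 weeks. Tamoxifen-treated control group included. Tumor wet weight measured at sacrifice; expressed as % T/C versus untreated controls.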

Assay [10] is filed under the species Mus musculus. Nature of the assay: Relative average tumor wet weight in treated compared to untreated mice at 8 mg dose. In kind it is functional. An outline of the steps:
as §7

Assay [11] has as its target T1, Estrogen receptor (Mus musculus). In words: (§8) Uterotrophic effect in mice at 100 ug dose. In kind it is functional, tissue-based. Particulars: Uterus. A digest of the protocol: as §3
For assay [12] the target is unchanged. The assay is described as §4. Type of assay: functional, tissue-based. Particulars: Uterus. A digest of the protocol:
as §3

The target is the same in assay [13]. The description is as §6. In kind it is functional, tissue-based. Particulars: Uterus. An outline of the steps: as §3
For assay [14] the target is unchanged. The description is as §8. In kind it is functional, tissue-based. Also noted: unit not given here. The conditions noted are these: Uterus. A digest of the protocol:
as §3

Assay [15] has the same target. Nature of the assay: Uterotrophic effect in mice at 1000 ug dose. In kind it is functional, tissue-based. Also noted: unit not given here. Particulars: Uterus. An outline of the steps:
as §3

Assay [16] shares this target. Described as §2. In kind it is functional, tissue-based. Set-up: unit not given here. The conditions noted are these: Uterus. An outline of the steps:
as §3
The source holds these as a separate data set.

For assay [17] the target is unchanged. Described as §5. In kind it is functional, tissue-based. Particulars: Uterus. An outline of the steps: as §3
For assay [18] the target is unchanged. In words: Uterotrophic effect in mice at 25 ug dose. Type of assay: functional, tissue-based. Set-up: unit not given here. The conditions noted are these: Uterus. A digest of the protocol:
as §3

Assay [19] shares this target. In words: Uterotrophic effect in BD2F mice bearing transplantable hormone dependent MXT at 20 mg dose. Type of assay: functional, tissue-based. Particulars: Uterus. A digest of the protocol: as §1
Assay [20] shares this target. In words: Anti-uterotrophic effect in mice at 100 ug dose. Type of assay: functional. An outline of the steps:
(§9)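 Immature female NMRI mice, 20 days old (14.5 ± 1.2 g), randomized into groups of 10. Each received a daily sc injection of compound in 0.1 mL olive oil for 3 days, given together with estrone. Uteri were taken 24 h after the last injection, fixed in Bouin's solution, washed, dried and weighed. The read-out was inhibition of estrone-stimulated uterine growth.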

For assay [21] the target is unchanged. In words: Anti-uterotrophic effect in mice at 10 ug dose. In kind it is functional. An outline of the steps:
as §9

Assay [22] has the same target. Nature of the assay: Anti-uterotrophic effect in mice at 1 ug dose. In kind it is functional. An outline of the steps:
as §9

Assay [23] shares this target. Nature of the assay: Anti-uterotrophic effect in mice at 25 ug dose. Type of assay: functional. A digest of the protocol: as §9
For assay [24], the species on record is Mus musculus. Nature of the assay: Relative average tumor wet weight in treated compared to untreated mice at 20 mg dose. In kind it is functional. An outline of the steps: as §7
Assay [25] deals with Rattus norvegicus. In words: Percent change in body weight in DMBA-Induced Hormone-Dependent Mammary Carcinoma rats at 2 mg/kg dose. In kind it is functional.
Assay [26] has as its system Rattus norvegicus. In words: Percent change in body weight in DMBA-Induced Hormone-Dependent Mammary Carcinoma rats at 5 mg/kg dose. Type of assay: functional.
In assay [27] the test system is Rattus norvegicus. In words: Percent change in total tumor area in DMBA-Induced Hormone-Dependent Mammary Carcinoma rats at 2 mg/kg dose. In kind it is functional.
Assay [28] concerns Rattus norvegicus. Nature of the assay: Percent progression in DMBA-Induced Hormone-Dependent Mammary Carcinoma model in rats at 5 mg/kg dose. Type of assay: functional.
Assay [29] deals with Rattus norvegicus. In words: Initial in tumor number in DMBA-Induced Hormone-Dependent Mammary Carcinoma in rats at 2 mg/kg dose. In kind it is functional.
Assay [30] deals with Rattus norvegicus. In words: Final tumor number in DMBA-Induced Hormone-Dependent Mammary Carcinoma in rats at 2 mg/kg dose. Type of assay: functional.
The test system of assay [31] is Rattus norvegicus. Nature of the assay: Final tumor number in DMBA-Induced Hormone-Dependent Mammary Carcinoma in rats at 5 mg/kg dose. In kind it is functional.
The test system of assay [32] is Rattus norvegicus. In words: Initial tumor number in DMBA-Induced Hormone-Dependent Mammary Carcinoma in rats at 5 mg/kg dose. Type of assay: functional.
The test system of assay [33] is Rattus norvegicus. In words: Percent unchanged tumors in DMBA-Induced Hormone-Dependent Mammary Carcinoma in rats at 2 mg/kg dose. Type of assay: functional.
Assay [34] relates to Rattus norvegicus. Nature of the assay: Percent unchanged tumors in DMBA-Induced Hormone-Dependent Mammary Carcinoma in rats at 5 mg/kg dose. In kind it is functional.
Assay [35] concerns Rattus norvegicus. Nature of the assay: Percent partial remission in DMBA-Induced Hormone-Dependent Mammary Carcinoma in rats at 2 mg/kg dose. In kind it is functional.
In assay [36] the test system is Rattus norvegicus. In words: Percent partial remission in DMBA-Induced Hormone-Dependent Mammary Carcinoma in rats at 5 mg/kg dose. Type of assay: functional.
Assay [37] has as its system Rattus norvegicus. Nature of the assay: Percent progression in DMBA-Induced Hormone-Dependent Mammary Carcinoma in rats at 2 mg/kg dose. In kind it is functional.
Assay [38] relates to Rattus norvegicus. In words: Percent complete remission in DMBA-Induced Hormone-Dependent Mammary Carcinoma in rats at 2 mg/kg dose. In kind it is functional.
The subject of assay [39] is Rattus norvegicus. In words: Percent complete remission in DMBA-Induced Hormone-Dependent Mammary Carcinoma in rats at 5 mg/kg dose. In kind it is functional.
Assay [40] concerns Rattus norvegicus. In words: Percent change in total tumor area in DMBA-Induced Hormone-Dependent Mammary Carcinoma rats at 5 mg/kg dose. In kind it is functional.

T1 sequence (O08537 whole entry, looked up): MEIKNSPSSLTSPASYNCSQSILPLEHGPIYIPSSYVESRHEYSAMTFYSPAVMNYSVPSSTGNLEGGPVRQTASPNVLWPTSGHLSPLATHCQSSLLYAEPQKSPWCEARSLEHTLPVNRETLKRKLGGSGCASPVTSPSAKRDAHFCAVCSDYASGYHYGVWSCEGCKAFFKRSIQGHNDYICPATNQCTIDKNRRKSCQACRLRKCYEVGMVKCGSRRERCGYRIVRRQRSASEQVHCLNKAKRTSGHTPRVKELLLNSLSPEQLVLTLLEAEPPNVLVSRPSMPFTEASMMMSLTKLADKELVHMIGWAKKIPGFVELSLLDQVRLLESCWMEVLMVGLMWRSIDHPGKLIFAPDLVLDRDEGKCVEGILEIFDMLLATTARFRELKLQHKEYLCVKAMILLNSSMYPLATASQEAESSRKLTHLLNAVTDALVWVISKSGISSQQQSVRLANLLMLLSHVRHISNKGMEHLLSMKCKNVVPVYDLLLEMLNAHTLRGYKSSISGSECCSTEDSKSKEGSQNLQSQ
T1 sequence (P19785 whole entry, looked up): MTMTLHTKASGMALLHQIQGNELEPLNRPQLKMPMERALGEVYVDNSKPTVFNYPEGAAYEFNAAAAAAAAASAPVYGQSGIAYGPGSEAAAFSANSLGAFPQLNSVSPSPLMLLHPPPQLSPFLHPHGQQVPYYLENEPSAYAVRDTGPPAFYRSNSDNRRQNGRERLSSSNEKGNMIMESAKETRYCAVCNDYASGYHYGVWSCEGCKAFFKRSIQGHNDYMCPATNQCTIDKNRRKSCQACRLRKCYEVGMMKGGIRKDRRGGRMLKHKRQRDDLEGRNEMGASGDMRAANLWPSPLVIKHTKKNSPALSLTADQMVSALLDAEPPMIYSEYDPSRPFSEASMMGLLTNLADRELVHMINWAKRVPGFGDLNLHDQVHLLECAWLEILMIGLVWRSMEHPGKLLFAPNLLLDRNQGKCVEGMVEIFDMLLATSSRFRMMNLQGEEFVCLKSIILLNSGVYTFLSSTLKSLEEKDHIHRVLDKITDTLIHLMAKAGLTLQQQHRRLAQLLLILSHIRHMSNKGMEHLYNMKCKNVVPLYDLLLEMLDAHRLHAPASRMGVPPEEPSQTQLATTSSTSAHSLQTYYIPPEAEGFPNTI

Regarding `Oc1ccc(/C(=C(/c2ccc(O)cc2)C(F)(F)F)C(F)(F)F)cc1`, the Effect in assay [1] came out at 169; in [2] it was 13.7; in assay [3] it was 182; in assay [4], 52.6; in [5], 38.2; in [6] it was 56.4. In addition, the Effect in assay [7] was 179. The results for the TC in the assay listed under Mus musculus [8], in the assay filed under Mus musculus [9] and in the assay listed under Mus musculus [10] were 10.4%, 5.5% and 5.2%, respectively.
Take `Oc1cccc([C@H]([C@H](c2cccc(O)c2)C(F)(F)F)C(F)(F)F)c1`: the Effect in [11] is 36.7; in assay [2], 10.8; in [12] it was 31.4; in assay [13], 10.1; in assay [4], 15.4; in assay [5], 19.8. Moreover, the Effect in [14] came out at 34.8; in assay [15], 36; in [16], 13.3; in assay [6] it was 10.1; in assay [17] it was 32; in assay [18], 28.8. For the same molecule, the Effect is 90.1 in [19] and 84 in assay [7]. In addition, the inhibition in assay [20] amounted to 18%; in assay [21], 34.5%; in assay [22], 36.6%; in assay [23], 45.5%. Moreover, the TC in the assay filed under Mus musculus [24] is 10.9%; in the assay listed under Mus musculus [9] it was 23.9%. In addition, the Change in weight was -1.1% in the assay on Rattus norvegicus [25], -0.4% with Rattus norvegicus [26] and 38% in the assay with Rattus norvegicus [28]. Further, the “Change in tumor area %” value in the assay on Rattus norvegicus [27] came out at 165%; in the assay with Rattus norvegicus [40] it was 166%. The No. of tumors with Rattus norvegicus [29] was found to be 21; in the assay on Rattus norvegicus [30], 19; in the assay with Rattus norvegicus [31], 11; with Rattus norvegicus [32], 23. For the same molecule, the Tumors turned out to be 28% with Rattus norvegicus [33]; 29% with Rattus norvegicus [34]; 10% with Rattus norvegicus [35]; 12% in the assay on Rattus norvegicus [36]; 47% in the assay with Rattus norvegicus [37]; 15% with Rattus norvegicus [38]. This molecule came in with a Tumors in the assay with Rattus norvegicus [39] of 21%.
